Experimental data from different studies.
Each line is one published result; the experiments were not run side by side.
KIT D816V: Mast/stem cell growth factor receptor Kit (KIT, Homo sapiens, UniProt P10721, D816V)
KIT D816H: Mast/stem cell growth factor receptor Kit (KIT, Homo sapiens, UniProt P10721, D816H)
KIT L576P: Mast/stem cell growth factor receptor Kit (KIT, Homo sapiens, UniProt P10721, L576P)
KIT: Mast/stem cell growth factor receptor Kit (KIT, Homo sapiens, UniProt P10721)
KIT autoinhibited: Mast/stem cell growth factor receptor Kit, autoinhibited (KIT, Homo sapiens, UniProt P10721)
KIT A829P: Mast/stem cell growth factor receptor Kit (KIT, Homo sapiens, UniProt P10721, A829P)

Compound	target	test	setting	remaining binding
CCCCN(CCCC)C(=O)CN1C[C@H](c2cc(OC)c3c(c2)OCO3)[C@@H](C(=O)O)[C@@H]1CC(C)(C)CCC	KIT D816V	cell-free assay, competition with immobilised ligand	1 µM	100%
O=C(NCC1CCOCC1)c1n[nH]cc1NC(=O)c1c(F)cccc1F	KIT D816H	binding, competition with immobilised ligand	1 µM	69%
COc1cnc(Nc2cccc(S(N)(=O)=O)c2)nc1N1CCN(c2ccccc2)C(=O)C1	KIT L576P	binding, competition with immobilised ligand	1 µM	100%
c1cnn2ncc(-c3ccnc(N4CCC45COC5)n3)c2c1	Mast/stem cell growth factor receptor Kit (KIT, Homo sapiens, UniProt P10721, T670I/V559D)	binding	1 µM	84%
CCS(=O)(=O)c1cc2cc(C[C@](O)(CC(C)(C)c3ccc(F)cc3C(N)=O)C(F)(F)F)[nH]c2cn1	KIT D816H	cell-free assay, competition with immobilised ligand	1 µM	98%
C[C@H]1CCN(c2nccc(-c3cnn4ncccc34)n2)C1	Mast/stem cell growth factor receptor Kit (KIT, Homo sapiens, UniProt P10721, V559D/V654A)	binding	1 µM	79%
Nc1ncc2c(n1)-c1c([nH]c3ccc(C#CC4CC4)cc13)CCCC2	KIT	binding, competition with immobilised ligand	1 µM	95%
Cc1cc(NC(=O)c2cccc(S(F)(F)(F)(F)F)c2)cc(-n2ccn3nc(-c4cccnc4)cc23)c1	KIT	cell-free assay, competition with immobilised ligand	1 µM	89.5%
F[C@@H]1CCN(c2nccc(-c3cnn4ncccc34)n2)C1	KIT autoinhibited	binding	1 µM	100%
c1cncc(-c2cccc(Nc3nccc(NC4CCCCC4)n3)c2)c1	KIT D816V	binding, competition with immobilised ligand	10 µM	0.75%
C=CC(=O)N1CCC(C(=O)NCC(=O)N2CCN(c3nc(-c4cnc(N)nc4C(F)F)nc(N4CCOCC4)n3)CC2)CC1	KIT A829P	binding, competition with immobilised ligand	1 µM	100%
O=C(O)[C@H]1[C@H](Cn2nnc3ccccc3c2=O)CC[C@@H]1C(=O)c1ccc(OCCC2CCOCC2)cc1	KIT D816H	cell-free assay, competition with immobilised ligand	1 µM	80%
Cc1cnn2ncc(-c3ccnc(N(C)C)n3)c2c1	KIT D816V	binding	1 µM	100%
CN(C)C(=O)Cn1cc(-c2nc(C3(c4ccc(-c5cnc(N)nc5)cc4)CC3)no2)cn1	KIT A829P	cell-free assay, competition with immobilised ligand	1 µM	93%
O=C(c1ccc(Nc2ncc(Cl)c(-c3cc4ccccc4s3)n2)cc1)N1CCC(N2CCCC2)CC1	KIT autoinhibited	binding, competition with immobilised ligand	1 µM	74%
O=C(Nc1cccnn1)N1CCC(=Cc2cccc(Oc3ccc(C(F)(F)F)cn3)c2)CC1	KIT L576P	binding, competition with immobilised ligand	1 µM	0%
CN(CCCC(F)(F)F)c1nccc(-c2cnn3ncccc23)n1	KIT A829P	binding	1 µM	90%
O=C(NCCCN1CCOCC1)c1ccc(Nc2ncc(Cl)c(-c3ccc(Cl)s3)n2)cc1	KIT	binding, competition with immobilised ligand	1 µM	0.05%
CN1CCN(c2ccc(Nc3nccc(-c4cccc([N+](=O)[O-])c4)n3)cc2C(F)(F)F)CC1	KIT A829P	binding	10 µM	4.3%
CN(c1nccc(-c2cnn3ncccc23)n1)C1CC1	KIT D816V	binding	1 µM	85%
O=C(c1ccc(Nc2nccc(-c3cc4ccccc4s3)n2)cc1)N1CCC(N2CCCC2)CC1	KIT D816H	binding, competition with immobilised ligand	1 µM	18%
COc1ncc2cc3ccccc3nc2c1C#N	KIT	cell-free assay, competition with immobilised ligand	5 µM	92%
N[C@@H]1CCN(c2nccc(-c3cnn4ncccc34)n2)C1	KIT D816V	binding	1 µM	100%
COc1cccc(CNC(=O)c2nc3scc(COCc4ccc(C(=O)O)cc4)c3c(=O)[nH]2)c1	KIT D816V	cell-free assay, competition with immobilised ligand	1 µM	100%
